The target of test [1] is T1, Cholinesterase (Equus caballus, UniProt P81908). Put plainly: Inhibition of equine serum BChE using acetylthiocholine as substrate after 2 mins. In short, it runs like this:
(§1)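 Enzyme sources were electric eel AChE and equine serum BChE. Values are means of at least three independent determinations.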

A short description of test [2]: Selectivity ratio of IC50 for Electric eel AChE to IC50 for equine serum BChE. In short, it runs like this: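 Selectivity ratio calculated as IC50(AChE)/IC50(BChE). AChE was from electric eel and BChE from equine serum. Each IC50 is a mean of at least three independent determinations.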
In test [3] the target is Acetylcholinesterase (Electrophorus electricus) (UniProt O42275). The test is described as follows: Inhibition of Electric eel AChE using acetylthiocholine as substrate at 100 uM after 2 mins. The gist of the method:
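Enzyme sources were electric eel AChE and equine serum BChE. Values are means of at least three independent determinations. Single-point entries are % inhibition at 100 μM.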

Test [4] can be described thus: Antioxidant activity assessed as trolox equivalents of peroxyl radical scavenging activity by ORAC assay. The test is classed as functional. In short, it runs like this: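 ORAC assay: measures how well each compound protects fluorescein from destruction by peroxyl radicals. Capacity is expressed as trolox equivalents, with trolox as the reference.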
For test [5], the target named is Acetylcholinesterase (Electrophorus electricus) (UniProt O42275). Put plainly: Time dependent inhibition of Electric eel AChE assessed as stability constants of inhibitor-enzyme complex using acetylthiocholine as substrate at 10 to 50 nM after 60 mins.
Sequence of Acetylcholinesterase (Electrophorus electricus) (O42275 24-633 limits assumed): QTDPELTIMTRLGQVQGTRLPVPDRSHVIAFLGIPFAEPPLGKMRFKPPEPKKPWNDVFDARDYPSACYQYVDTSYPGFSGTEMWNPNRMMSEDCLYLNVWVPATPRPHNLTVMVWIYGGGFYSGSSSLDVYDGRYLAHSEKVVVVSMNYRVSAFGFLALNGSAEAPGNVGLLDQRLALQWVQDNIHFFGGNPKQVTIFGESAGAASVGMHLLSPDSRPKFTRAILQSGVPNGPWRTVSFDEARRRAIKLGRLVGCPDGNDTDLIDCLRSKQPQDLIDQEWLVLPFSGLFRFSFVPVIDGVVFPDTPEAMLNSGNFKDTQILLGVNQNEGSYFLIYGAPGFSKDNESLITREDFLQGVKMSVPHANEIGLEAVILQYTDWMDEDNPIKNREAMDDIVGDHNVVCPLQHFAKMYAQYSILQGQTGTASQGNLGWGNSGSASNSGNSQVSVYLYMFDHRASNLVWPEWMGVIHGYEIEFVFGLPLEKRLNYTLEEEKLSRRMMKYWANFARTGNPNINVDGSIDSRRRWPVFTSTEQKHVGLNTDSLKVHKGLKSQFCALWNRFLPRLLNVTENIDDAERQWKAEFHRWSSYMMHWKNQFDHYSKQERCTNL
Test [6] has as its target T1, Cholinesterase. Put plainly: Time dependent inhibition of equine serum BChE assessed as stability constants of inhibitor-enzyme complex using acetylthiocholine as substrate after 60 mins.
In test [7] the test system is HT-22. Put plainly: Neuroprotective activity against glutamate-induced oxidative stress in mouse HT22 cells assessed as reduction of intracellular ROS formation at 10 uM after 24 hrs by MTT assay. In kind it is functional, cell-based. The gist of the method:
(§2)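 Murine hippocampal HT-22 cells, which lack ionotropic glutamate receptors, were challenged with extracellular glutamate to cause oxidative (oxytotic) cell death. Compounds were tested at 10 μM and 5 μM against this glutamate-induced toxicity.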
(In general: Tetrazolium dyes change colour on reduction, which living cells bring about.)

The target in test [8] is T2, Acetylcholinesterase (Electrophorus electricus, UniProt O42275). Put plainly: Inhibition of Electric eel AChE using acetylthiocholine as substrate after 2 mins. In short, it runs like this:
as §1

Test [9] concerns HT-22. The test is described as follows: Neuroprotective activity against glutamate-induced oxidative stress in mouse HT22 cells assessed as reduction of intracellular ROS formation at 5 uM after 24 hrs by MTT assay. The test is classed as functional, cell-based. The gist of the method: as §2
The target of test [10] is T2, Acetylcholinesterase. The test is described as follows: Time dependent inhibition of Electric eel AChE assessed as stability constants of inhibitor-enzyme complex using acetylthiocholine as substrate after 60 mins.

Calls of active or inactive are those of the source. No cut-off for these calls is given here.

From ChEMBL document CHEMBL2150892, “Neuroprotective Tri- and Tetracyclic BChE Inhibitors Releasing Reversible Inhibitors upon Carbamate Transfer” (ACS Med Chem Lett, 2012) come the findings set out here.

T2 sequence (O42275 whole entry): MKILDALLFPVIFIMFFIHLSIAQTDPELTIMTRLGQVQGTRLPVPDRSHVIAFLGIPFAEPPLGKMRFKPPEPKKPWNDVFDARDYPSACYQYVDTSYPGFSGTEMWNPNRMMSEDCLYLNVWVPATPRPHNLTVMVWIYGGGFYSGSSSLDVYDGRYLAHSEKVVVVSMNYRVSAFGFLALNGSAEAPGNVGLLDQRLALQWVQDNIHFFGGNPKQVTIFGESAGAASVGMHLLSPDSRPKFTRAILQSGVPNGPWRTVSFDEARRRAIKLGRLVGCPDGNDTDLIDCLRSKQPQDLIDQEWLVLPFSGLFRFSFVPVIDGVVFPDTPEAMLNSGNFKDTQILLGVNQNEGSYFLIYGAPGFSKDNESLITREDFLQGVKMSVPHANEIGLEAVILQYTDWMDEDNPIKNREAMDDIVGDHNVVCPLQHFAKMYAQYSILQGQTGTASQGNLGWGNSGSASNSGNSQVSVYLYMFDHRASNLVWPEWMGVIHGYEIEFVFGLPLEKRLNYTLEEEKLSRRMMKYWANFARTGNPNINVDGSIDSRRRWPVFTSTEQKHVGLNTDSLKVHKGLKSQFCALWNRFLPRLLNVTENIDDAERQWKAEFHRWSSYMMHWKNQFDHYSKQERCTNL
T1 sequence (P81908 whole entry): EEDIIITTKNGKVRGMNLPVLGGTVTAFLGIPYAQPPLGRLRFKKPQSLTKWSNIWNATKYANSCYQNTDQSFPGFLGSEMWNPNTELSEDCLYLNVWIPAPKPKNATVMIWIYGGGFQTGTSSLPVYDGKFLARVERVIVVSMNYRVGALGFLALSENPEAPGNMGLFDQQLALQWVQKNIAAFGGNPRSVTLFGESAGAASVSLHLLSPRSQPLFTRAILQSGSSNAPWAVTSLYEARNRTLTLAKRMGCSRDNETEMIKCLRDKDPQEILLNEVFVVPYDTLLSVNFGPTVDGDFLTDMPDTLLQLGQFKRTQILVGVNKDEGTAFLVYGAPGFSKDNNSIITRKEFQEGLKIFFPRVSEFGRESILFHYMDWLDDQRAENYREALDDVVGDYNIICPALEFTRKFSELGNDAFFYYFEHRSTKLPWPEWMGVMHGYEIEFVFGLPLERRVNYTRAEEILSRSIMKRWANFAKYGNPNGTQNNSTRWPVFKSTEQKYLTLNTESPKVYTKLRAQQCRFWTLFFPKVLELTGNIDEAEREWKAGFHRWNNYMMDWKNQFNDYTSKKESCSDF

With `CCCCCCCNC(=O)Oc1ccc2c(c1)CN1CCc3ccccc3C1N2C` (configuration not stated), in test [1] (read-out: IC50), the IC50 was determined as 0.06 µM. The Ratio IC50 in test [2] was over 15000. The inhibition entry in test [3] and in test [5] was “inactive” throughout. In addition, in test [4], the Ratio came to 0.3. Also, the Ki in [6] worked out at 0.0127 µM. In addition, in test [7], the outcome was Active.
With `CN1c2ccc(O)cc2CN2CCc3ccccc3C21` (configuration not stated), the IC50 was determined as 110 µM in test [8] (read-out: IC50) and 44.3 µM in test [1] (read-out: IC50). In addition, in test [2], the Ratio IC50 came to 2.5. Further, the Ratio in [4] came out at 2.87. In addition, the result in test [7] and in test [9] was Active.
For the compound `CC(C)c1ccc(NC(=O)Oc2ccc3c(c2)CN2CCc4ccccc4C2N3C)cc1` (configuration not stated), in test [1] (read-out: IC50), the IC50 stood at 0.131 µM. For the same compound, the Ratio IC50 in test [2] was over 1500.
Turning to `COc1cccc(NC(=O)Oc2ccc3c(c2)CN2CCCC2N3C)c1` (configuration not stated), the IC50 in [8] (read-out: IC50) is 40.2 µM; in test [1] (read-out: IC50), 7.52 µM. Besides, the Ratio IC50 in test [2] turned out to be 5.3.
Take `CCCCCCCNC(=O)Oc1ccc2c(c1)CN1CCCc3ccccc3C1N2C` (configuration not stated): the IC50 in [1] (read-out: IC50) turned out to be 0.046 µM. Besides, in test [2], the Ratio IC50 was over 4000. The Ratio in [4] came out at 0.86. The result in [7] was Active.
As to `Cc1ccccc1NC(=O)Oc1ccc2c(c1)CN1CCc3ccccc3C1N2C` (configuration not stated), in [1] (read-out: IC50), the IC50 came out at 0.144 µM. The Ratio IC50 in test [2] is over 1350.
`CN1c2ccc(O)cc2CN2CCCC21` (configuration not stated): the IC50 in test [8] (read-out: IC50) was 30.6 µM; in [8] (read-out: pIC50 (converted)) it was 30.2 µM; in test [1] (read-out: IC50) it was 41 µM. The Ratio IC50 in [2] worked out at 0.75. For the same compound, the Ratio in test [4] is 3.43. Also, the result in [7] and in test [9] was Active.
`COc1ccc2c(c1)CN1CCCc3ccccc3C1N2C` (configuration not stated): in test [1] (read-out: IC50), the IC50 turned out to be 29.7 µM. Also, the Ratio IC50 in [2] was over 6.7. For the same compound, the Ratio in test [4] came to 1.2.
As for `CN1c2ccccc2CN2CCc3ccccc3C21` (configuration not stated), the IC50 in test [8] (read-out: IC50) amounted to 145 µM; in test [1] (read-out: IC50), 44 µM. In addition, the Ratio IC50 in test [2] amounted to 3.3. Besides, the Ratio in [4] worked out at 0.92. In addition, the outcome in test [7] was inactive.
Take `Cc1ccccc1NC(=O)Oc1ccc2c(c1)CN1CCCC1N2C` (configuration not stated): the IC50 in test [8] (read-out: IC50) stood at 66.3 µM; in [1] (read-out: IC50) it was 4.11 µM. For the same compound, in test [2], the Ratio IC50 amounted to 16.1.
As for `CC(C)c1ccc(NC(=O)Oc2ccc3c(c2)CN2CCCC2N3C)cc1` (configuration not stated), the IC50 in [1] (read-out: IC50) stood at 3 µM. Besides, in test [2], the Ratio IC50 is over 66.6.
As to `CN1c2ccc(O)cc2CN2CCCc3ccccc3C21` (configuration not stated), the IC50 in test [8] (read-out: IC50) worked out at 37.8 µM; in [1] (read-out: IC50), 7.3 µM. Moreover, in test [2], the Ratio IC50 was 5.2. For the same compound, in test [4], the Ratio was found to be 2.48. For the same compound, the result in test [7] and in [9] was Active.
As for `CN1c2ccccc2CN2CCCC21` (configuration not stated), the IC50 in [8] (read-out: IC50) was 131 µM; in test [1] (read-out: IC50), 38.9 µM. Moreover, the Ratio IC50 in test [2] amounted to 3.4.
In the case of `COc1ccc2c(c1)CN1CCc3ccccc3C1N2C` (configuration not stated), the results for the IC50 in test [8] (read-out: IC50) and in test [1] (read-out: IC50) were 232 µM and 55.6 µM, respectively. Moreover, the Ratio IC50 in [2] amounted to 4.2. The Ratio in test [4] was found to be 0.51. Besides, in [9], the outcome was inactive.
In the case of `CCN(C)C(=O)Oc1ccc2c(c1)CN1CCc3ccccc3C1N2C` (configuration not stated), the IC50 in test [8] (read-out: IC50) was 24.4 µM; in test [8] (read-out: pIC50 (converted)) it was 234 µM; in test [1] (read-out: IC50), 0.45 µM; in test [1] (read-out: pIC50 (converted)), 24.5 µM. The Ratio IC50 in test [2] was found to be 54.2. The Ratio in test [4] was 0.65. Further, the values for the Ki in test [10] and in test [6] were 1.12 µM and 0.275 µM, respectively. The outcome in test [7] was inactive.
As for `COc1cccc(NC(=O)Oc2ccc3c(c2)CN2CCc4ccccc4C2N3C)c1` (configuration not stated), the IC50 in test [1] (read-out: IC50) was determined as 0.218 µM. Besides, in [2], the Ratio IC50 was over 900.
For `CN1c2ccccc2CN2CCCc3ccccc3C21` (configuration not stated) the same measures were 23.7 µM and over 8.4.
As for `CCCCCCCNC(=O)Oc1ccc2c(c1)CN1CCCC1N2C` (configuration not stated), the IC50 in test [8] (read-out: IC50) turned out to be 32.3 µM; in test [1] (read-out: IC50), 1.95 µM. The Ratio IC50 in test [2] stood at 16.6. The Ratio in [4] stood at 1.03. For the same compound, the result in test [7] and in test [9] was Active.
